# In ChEMBL document CHEMBL1154231, “Bioactive Nortriterpenoids from Schisandra grandiflora” (J Nat Prod, 2009):
# Tests used:
# [1] = system: Human immunodeficiency virus 1; assay: Antiviral activity against HIV1 infected in human C8166 cells assessed as inhibition of virus-induced cytopathic effect; assay type: functional, organism-based; conditions: Human immunodeficiency virus 1, C8166
# Summary of the method: (§1)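 HIV-1-induced cytopathic effect inhibition in permanent human T-cell line C8166, giving EC50. Cytotoxicity to uninfected C8166 cells run in parallel by MTT, giving CC50. Selectivity index taken as CC50/EC50. AZT served as positive control.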
# [2] = Selectivity index, ratio of CC50 for human C8166 cells to EC50 for HIV1; assay type: toxicity, cell-based; conditions: read-out: Ratio CC50/EC50; summary of the method: as §1
# K562 = assay: Cytotoxicity against human K562 cells after 48 hrs by sulforhodamine B assay; assay type: functional, cell-based; conditions: K562, 48 h
# HepG2 = assay: Cytotoxicity against human HepG2 cells after 48 hrs by sulforhodamine B assay; assay type: functional, cell-based; conditions: HepG2, 48 h
# [3] = Cytotoxicity against human C8166 cells by MTT assay; assay type: cell-based; summary of the method: as §1
EC50 [1] [µg/mL],Compound,selectivity ratio [2],IC50 (K562) [µg/mL],IC50 (HepG2) [µg/mL],CC50 [3] [µg/mL]
80.2,C[C@@H]1C(=O)[C@@]2(C)CC[C@]34C[C@]56OC(=O)C[C@H]5O[C@@](C)(CO)[C@@H]6CC[C@@]3(O)C(=O)[C@@]3(O[C@@]5(C[C@H](C)C(=O)O5)[C@@H]1[C@H]32)O4 [SCHIGRANDILACTONE A],1.1,0.13,0.19,
20.8,C[C@@H]1C(=O)[C@@]2(C)CC[C@]34C[C@]56OC(=O)C[C@H]5O[C@@](C)(CO)[C@@H]6C[C@@H]5O[C@@]53C(=O)[C@@]3(O[C@@]5(C[C@H](C)C(=O)O5)[C@@H]1[C@H]32)O4 [SCHIGRANDILACTONE B],4,3.19,0.2,
5.1,C[C@@H]1C(=O)[C@@]2(C)CC[C@]34C[C@]56OC(=O)C[C@H]5O[C@@](C)(CO)[C@@H]6[C@@H](O)C[C@H]3C(=O)[C@]3(O4)O[C@@]4(C[C@H](C)C(=O)O4)[C@@H]1[C@H]32 [SCHIGRANDILACTONE C],12.7,,,
,Cc1cn([C@H]2C[C@H](N=[N+]=[N-])[C@@H](CO)O2)c(=O)[nH]c1=O [ZIDOVUDINE],,,,> 200
